# Measured values: ChEMBL document CHEMBL3853270, “Influence of Birch Bark Triterpenes on Keratinocytes and Fibroblasts from Diabetic and Nondiabetic Donors” (2016)
# Active and inactive are the calls of the source. No cut-off for these calls is given here.
# Legend:
# Assay type in all cases: functional
# Keratinocyte [1] = experiment: Effect on chemokines related gene expression in non-diabetic adult human primary keratinocytes assessed as IL8 mRNA levels at 9.81 uM after 6 hrs by qPCR analysis
# Keratinocyte [2] = experiment: Effect on chemokines related gene expression in non-diabetic young human primary keratinocytes assessed as CXCL10 mRNA levels at 1.96 uM after 6 hrs by qPCR analysis
# Procedure, shortened: (§1)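 Primary human keratinocytes (nondiabetic young or adult, diabetic adult donors) were exposed to compound for 6 h, with 0.1% DMSO as solvent control. Total RNA came from 400 000 cells per sample and was assayed on a Fluidigm Biomark high-throughput qPCR chip. Results are fold change vs solvent control, from 2−4 independent experiments on two donors per group, with SD. Groups were compared by one-way ANOVA with Bonferroni post-test.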
# Fibroblast [3] = experiment: Effect on transcription factor related gene expression in diabetic adult human primary fibroblasts assessed as JUN mRNA levels at 1.96 uM after 6 hrs by qPCR analysis
# [4] = Effect on wound healing activity in diabetic adult human primary keratinocytes assessed as upregulation of MIP1alpha protein levels at 1.96 uM after 24 hrs by bead-based suspension array analysis; settings: Keratinocyte
# Fibroblast [5] = experiment: Effect on adhesion molecules related gene expression in non-diabetic adult human primary fibroblasts assessed as ICAM1 mRNA levels at 9.81 uM after 6 hrs by qPCR analysis
# Procedure, shortened: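 Dermal fibroblasts from nondiabetic adult and diabetic adult donors, exposed for 6 h at 1.96 or 9.81 μM. ICAM-1 and VCAM-1 mRNA measured by standard qRT-PCR, n = 3. Fold change versus 0.1% DMSO control, SD, one-way ANOVA with Bonferroni post-test.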
# [6] = Effect on wound healing activity in non-diabetic adult human primary keratinocytes assessed as upregulation of IL1RA protein levels at 1.96 uM after 24 hrs by bead-based suspension array analysis; settings: Keratinocyte
# [7] = Effect on wound healing activity in diabetic adult human primary fibroblasts assessed as upregulation of soluble ICAM1 protein levels at 1.96 uM after 24 hrs by bead-based suspension array analysis; settings: Fibroblast
# Fibroblast [8] = experiment: Effect on chemokines related gene expression in diabetic adult human primary fibroblasts assessed as CCL2 mRNA levels at 1.96 uM after 6 hrs by qPCR analysis
# Fibroblast [9] = experiment: Effect on growth factors related gene expression in diabetic adult human primary fibroblasts assessed as FGF2 mRNA levels at 1.96 uM after 6 hrs by qPCR analysis
# Procedure, shortened: (§2)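 Primary human dermal fibroblasts (young or adult nondiabetic, adult diabetic donor) were treated for 6 h against a 0.1% DMSO solvent control. RNA from 320 000 cells per sample was measured by Fluidigm Biomark high-throughput qPCR. Values are fold change relative to solvent control, from four independent experiments, with SD. One-way ANOVA with Bonferroni post-test was applied.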
# Fibroblast [10] = experiment: Effect on pro-inflammatory related gene expression in non-diabetic young human primary fibroblasts assessed as PTGS2 mRNA levels at 1.96 uM after 6 hrs by qPCR analysis
# Fibroblast [11] = experiment: Effect on growth factor related gene expression in non-diabetic adult human primary fibroblasts assessed as VEGFA mRNA levels at 9.81 uM after 6 hrs by qPCR analysis; procedure, shortened: as §2
# Keratinocyte [12] = experiment: Effect on growth factor related gene expression in non-diabetic young human primary keratinocytes assessed as PDGFB mRNA levels at 1.96 uM after 6 hrs by qPCR analysis; procedure, shortened: as §1
# Keratinocyte [13] = experiment: Effect on growth factor related gene expression in non-diabetic young human primary keratinocytes assessed as VEGFA mRNA levels at 1.96 uM after 6 hrs by qPCR analysis; procedure, shortened: as §1
# [14] = Effect on wound healing activity in diabetic adult human primary keratinocytes assessed as upregulation of RANTES protein levels at 1.96 uM after 24 hrs by bead-based suspension array analysis; settings: Keratinocyte
# Keratinocyte [15] = experiment: Effect on pro-inflammatory related gene expression in non-diabetic young human primary keratinocytes assessed as IL1R1 mRNA levels at 1.96 uM after 6 hrs by qPCR analysis
# Fibroblast [16] = experiment: Effect on MMP1 mRNA expression levels in non-diabetic adult human primary fibroblasts at 1.96 uM after 6 hrs by qPCR analysis
# Procedure, shortened: (§3)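 Primary dermal fibroblasts from one nondiabetic young, one nondiabetic adult and one diabetic adult donor; 320 000 cells per sample, 6 h at 1.96 or 9.81 μM. RNA measured on a high-throughput qPCR chip. Fold change versus 0.1% DMSO control, four independent experiments, SD, one-way ANOVA with Bonferroni post-test.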
# Fibroblast [17] = experiment: Effect on pro-inflammatory related gene expression in non-diabetic adult human primary fibroblasts assessed as PTGS2 mRNA levels at 9.81 uM after 6 hrs by qPCR analysis
# Keratinocyte [18] = experiment: Effect on growth factor related gene expression in non-diabetic adult human primary keratinocytes assessed as GDF15 mRNA levels at 9.81 uM after 6 hrs by qPCR analysis; procedure, shortened: as §1
# Keratinocyte [19] = experiment: Effect on cellular connection related gene expression in non-diabetic adult human primary keratinocytes assessed as CLDN4 mRNA levels at 1.96 uM after 6 hrs by qPCR analysis
# Keratinocyte [20] = experiment: Effect on antiinflammatory related gene expression in diabetic adult human primary keratinocytes assessed as NFKBIA mRNA levels at 9.81 uM after 6 hrs by qPCR analysis
# Procedure, shortened: (§4)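 Primary keratinocytes from nondiabetic young and adult and diabetic adult donors; 400 000 cells per sample, 6 h exposure at 1.96 or 9.81 μM. RNA extracted and read on a high-throughput qPCR chip. Results are fold change versus 0.1% DMSO solvent control from 5−7 independent experiments over two donors per group, SD, one-way ANOVA with Bonferroni post-test.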
# Fibroblast [21] = experiment: Effect on MMP1 mRNA expression levels in non-diabetic young human primary fibroblasts at 1.96 uM after 6 hrs by qPCR analysis; procedure, shortened: as §3
# Keratinocyte [22] = experiment: Effect on antioxidant related gene expression in diabetic adult human primary keratinocytes assessed as SOD2 mRNA levels at 9.81 uM after 6 hrs by qPCR analysis
# Fibroblast [23] = experiment: Effect on antiinflammatory related gene expression in non-diabetic adult human primary fibroblasts assessed as SOCS3 mRNA levels at 9.81 uM after 6 hrs by qPCR analysis; procedure, shortened: as §3
# Keratinocyte [24] = experiment: Effect on pro-inflammatory related gene expression in non-diabetic young human primary keratinocytes assessed as IL6 mRNA levels at 1.96 uM after 6 hrs by qPCR analysis
# Fibroblast [25] = experiment: Effect on pro-inflammatory related gene expression in diabetic adult human primary fibroblasts assessed as IL6 mRNA levels at 1.96 uM after 6 hrs by qPCR analysis; procedure, shortened: as §2
# Fibroblast [26] = experiment: Effect on chemokines related gene expression in non-diabetic adult human primary fibroblasts assessed as CCL2 mRNA levels at 1.96 uM after 6 hrs by qPCR analysis
# Fibroblast [27] = experiment: Effect on growth factor related gene expression in non-diabetic young human primary fibroblasts assessed as GDF15 mRNA levels at 1.96 uM after 6 hrs by qPCR analysis; procedure, shortened: as §2
# Keratinocyte [28] = experiment: Effect on MMP1 mRNA expression levels in non-diabetic young human primary keratinocytes at 1.96 uM after 6 hrs by qPCR analysis; procedure, shortened: as §4
# Keratinocyte [29] = experiment: Effect on transcription factor related gene expression in diabetic adult human primary keratinocytes assessed as JUN mRNA levels at 1.96 uM after 6 hrs by qPCR analysis
smiles,measurement,setting,value
C=C(C)[C@@H]1CC[C@]2(CO)CC[C@]3(C)[C@H](CC[C@@H]4[C@@]5(C)CC[C@H](O)C(C)(C)[C@@H]5CC[C@]43C)[C@@H]12 [BETULIN],fold change (FC),Keratinocyte [1],69.9
same,fold change (FC),Keratinocyte [2],1.9
same,fold change (FC),Fibroblast [3],1.3
same,Activity,[4],Active
same,fold change (FC),Fibroblast [5],152
same,Activity,[6],Active
same,Activity,[7],Active
same,fold change (FC),Fibroblast [8],3.7
same,fold change (FC),Fibroblast [9],2
same,fold change (FC),Fibroblast [10],10.9
same,fold change (FC),Fibroblast [11],2
same,fold change (FC),Keratinocyte [12],1.2
same,fold change (FC),Keratinocyte [13],1.3
same,Activity,[14],Active
same,fold change (FC),Keratinocyte [15],0.9
same,fold change (FC),Fibroblast [16],2.1
same,fold change (FC),Fibroblast [17],179
same,fold change (FC),Keratinocyte [18],1
same,fold change (FC),Keratinocyte [19],1
same,fold change (FC),Keratinocyte [20],2
same,fold change (FC),Fibroblast [21],0.8
same,fold change (FC),Keratinocyte [22],1.6
same,fold change (FC),Fibroblast [23],24.6
same,fold change (FC),Keratinocyte [24],3.6
same,fold change (FC),Fibroblast [25],14.9
same,fold change (FC),Fibroblast [26],171
same,fold change (FC),Fibroblast [27],3.7
same,fold change (FC),Keratinocyte [28],1
same,fold change (FC),Keratinocyte [29],1.2
